Assay results published in ChEMBL document CHEMBL3272265, “Interferon inducing activities of derivatives of 1,3-dimethyl-4-(3-dimethylaminopropylamino)-1H-pyrazolo(3,4-b)quinoline and related compounds” (J Med Chem, 1976).
Activity calls are given as the source filed them. The rule behind the calls is not given here.

Assays:
Mus musculus [1] = experiment: Toxicity in CD-1 mouse at 300 mg/kg, ip; type: organism-based; parameters: dose 300 mg/kg, route intraperitoneal; settings: in vivo
Mus musculus [2] = experiment: Induction of interferon level in CD-1 mouse serum at 100 mg/kg, ip after 18 to 20 hrs by vesicular stomatitis virus plaque reduction assay; type: functional, organism-based; parameters: dose 100 mg/kg
Method in brief: (§1)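 Dosing was oral or ip in 15-g female CD-1 mice, at least three per dose level, with compound in sterile distilled water as a solution or suspension. Pooled sera were collected 18–20 hr after dosing. Interferon units/ml were quantified by a plaque reduction assay on mouse L cells with vesicular stomatitis virus challenge, run against an NIAID reference mouse interferon standard.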

Mus musculus [3] = experiment: Induction of interferon level in CD-1 mouse serum at 100 mg/kg, po after 18 to 20 hrs by vesicular stomatitis virus plaque reduction assay; type: functional, organism-based; parameters: dose 100 mg/kg; method in brief: as §1
Mus musculus [4] = experiment: Induction of interferon level >= 32 units/mL in ip dosed CD-1 mouse serum after 18 to 20 hrs by vesicular stomatitis virus plaque reduction assay; type: functional; settings: CD-1, Serum, read-out: MED
Method in brief: (§2)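 Female CD-1 mice (15 g; at least three per dose) received compound dissolved or suspended in sterile distilled water, orally or ip. They were bled 18–20 hr later and sera pooled. Interferon was titrated by plaque reduction in mouse L cells challenged with vesicular stomatitis virus, with an NIAID reference mouse interferon standard. MED was the lowest dose giving ≥32 units/ml. Top doses were 400 mg/kg po and 300 mg/kg ip.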

Mus musculus [5] = experiment: Induction of interferon level in CD-1 mouse serum at 400 mg/kg, po after 18 to 20 hrs by vesicular stomatitis virus plaque reduction assay; type: functional, organism-based; parameters: dose 400 mg/kg; method in brief: as §1
Mus musculus [6] = experiment: Induction of interferon level in CD-1 mouse serum at 50 mg/kg, ip after 18 to 20 hrs by vesicular stomatitis virus plaque reduction assay; type: functional, organism-based; parameters: dose 50 mg/kg; method in brief: as §1
Mus musculus [7] = experiment: Induction of interferon level >= 32 units/mL in po dosed CD-1 mouse serum after 18 to 20 hrs by vesicular stomatitis virus plaque reduction assay; type: functional; settings: CD-1, Serum, read-out: MED; method in brief: as §2
Mus musculus [8] = experiment: Toxicity in CD-1 mouse at 400 mg/kg, po; type: organism-based; parameters: dose 400 mg/kg, route oral; settings: in vivo
Mus musculus [9] = experiment: Induction of interferon level in CD-1 mouse serum at 300 mg/kg, ip after 18 to 20 hrs by vesicular stomatitis virus plaque reduction assay; type: functional, organism-based; parameters: dose 300 mg/kg; method in brief: as §1
Mus musculus [10] = experiment: Acute toxicity in CD-1 mouse at 250 mg/kg, ip; type: organism-based; parameters: dose 250 mg/kg, route intraperitoneal; settings: in vivo
Mus musculus [11] = experiment: Acute toxicity in CD-1 mouse at 1600 mg/kg, po; type: organism-based; parameters: dose 1600 mg/kg, route oral; settings: in vivo
Mus musculus [12] = experiment: Induction of interferon level in CD-1 mouse serum at 17 mg/kg, ip after 18 to 20 hrs by vesicular stomatitis virus plaque reduction assay; type: functional, organism-based; parameters: dose 17 mg/kg; method in brief: as §1
Mus musculus [13] = experiment: Induction of interferon level in CD-1 mouse serum at 200 mg/kg, po after 18 to 20 hrs by vesicular stomatitis virus plaque reduction assay; type: functional, organism-based; parameters: dose 200 mg/kg; method in brief: as §1
Mus musculus [14] = experiment: Induction of interferon level in CD-1 mouse serum at 9 mg/kg, ip after 18 to 20 hrs by vesicular stomatitis virus plaque reduction assay; type: functional, organism-based; parameters: dose 9 mg/kg; method in brief: as §1
Mus musculus [15] = species: Mus musculus; experiment: Acute toxicity in CD-1 mouse; type: organism-based; settings: in vivo

Structure (SMILES)	Activity (Mus musculus [1])	Activity (Mus musculus [2])	other results
Cc1nn(CCCN(C)C)c2nc3ccccc3cc12.Cl	Toxic	inactive	–
Cc1nn(C)c2nc3ccccc3c(NCCCNC34CC5CC(CC(C5)C3)C4)c12.Cl	Toxic	–	Activity (Mus musculus [3]): inactive
Cc1nn(C)c2nc3ccccc3c(NCCCN3CCOCC3)c12.Cl	–	–	minimal effective dose (Mus musculus [4]): 300 mg/kg; Activity (Mus musculus [5]): inactive
Cc1nn(C)c2nc3ccccc3c(N3CCC(CCN(C)C)CC3)c12.Cl	Toxic	–	Activity (Mus musculus [6]): inactive
Cc1nn(C)c2nc3cc(C(F)(F)F)ccc3c(NCCCN(C)C)c12.Cl	Toxic	inactive	–
Cc1cccc2nc3c(c(C)nn3C)c(NCCCN(C)C)c12.Cl	Toxic	inactive	Activity (Mus musculus [5]): inactive
Cc1nn(C)c2nc3ccc([N+](=O)[O-])cc3c(NCCCN(C)C)c12.Cl	Toxic	inactive	–
Cc1nn(C)c2nc3ccc(Cl)cc3c(NCCCN(C)C)c12.Cl	Toxic	inactive	–
COC(=O)Cn1nc(C)c2c(NCCCN(C)C)c3ccccc3nc21.Cl	Toxic	inactive	–
Cc1nn(Cc2ccccc2)c2nc3ccccc3c(NCCCN(C)C)c12.Cl	Toxic	inactive	–
CCC1CCC(C)N(CCCNc2c3ccccc3nc3c2c(C)nn3C)C1.Cl (centres undefined)	Toxic	inactive	–
Cc1nn(C)c2nc3ccccc3c(NCCc3ccccn3)c12.Cl	Toxic	–	Activity (Mus musculus [6]): inactive
Cc1nn(C)c2nc3ccc(I)cc3c(NCCCN(C)C)c12.Cl	Toxic	inactive	minimal effective dose (Mus musculus [7]): ≥ 400 mg/kg
Cc1nn(C)c2nc3ccccc3c(OCCCN(C)C)c12.Cl	Toxic	–	Activity (Mus musculus [6]): inactive
CCc1nn(C)c2nc3ccccc3c(NCCCN(C)C)c12.Cl	Toxic	inactive	minimal effective dose (Mus musculus [7]): 200 mg/kg
CCc1ccc2nc3c(c(C)nn3C)c(NCCCN(C)C)c2c1.Cl	Toxic	inactive	minimal effective dose (Mus musculus [7]): 200 mg/kg
Cc1nn(CC(F)(F)F)c2nc3ccccc3c(NCCCN(C)C)c12.Cl	Toxic	inactive	–
COc1ccc2nc3c(c(C)nn3C)c(NCCCN(C)C)c2c1.Cl	Toxic	inactive	minimal effective dose (Mus musculus [7]): 200 mg/kg
CCOC(=O)c1cnc2c(c(C)nn2C)c1NCCCN(C)C	–	–	Activity (Mus musculus [3]): inactive
Cc1nn(C)c2nc3ccccc3c(NCc3cccnc3)c12.Cl	Toxic	inactive	–
CCCCN(CCCC)CCCNc1c2ccccc2nc2c1c(C)nn2C.Cl	Toxic	inactive	–

Structure (SMILES)	Activity (Mus musculus [1])	Activity (Mus musculus [2])	other results
COc1ccc(Cl)c2c(NCCCN(C)C)c3c(C)nn(C)c3nc12.Cl	–	–	Activity (Mus musculus [8]): Toxic; Activity (Mus musculus [3]): inactive
Cc1cccc2c(NCCCN(C)C)c3c(C)nn(C)c3nc12.Cl	Toxic	inactive	–
Cc1nn(C)c2nc3ccccc3c(NCCCN3CCCCC3)c12.Cl	Toxic	inactive	minimal effective dose (Mus musculus [7]): 200 mg/kg
CN(C)CCCNc1c2ccccc2nc2ccccc12.Cl	–	–	minimal effective dose (Mus musculus [4]): ≥ 300 mg/kg; Activity (Mus musculus [5]): inactive
Cc1nn(C)c2nc3c(c(NCCCN(C)C)c12)CCCC3	–	inactive	Activity (Mus musculus [5]): inactive
CCn1nc(C)c2c(NCCCN(C)C)c3ccccc3nc21.Cl	Toxic	inactive	Activity (Mus musculus [5]): inactive; Activity (Mus musculus [9]): inactive
Cc1nn(C)c2nc3ccccc3c(NCCCN(C)C)c12.Cl	–	–	minimal effective dose (Mus musculus [4]): 100 mg/kg; Activity (Mus musculus [10]): Toxic; Activity (Mus musculus [11]): Toxic; minimal effective dose (Mus musculus [7]): 200 mg/kg
CCc1ccc2c(NCCCN(C)C)c3c(C)nn(C)c3nc2c1.Cl	Toxic	inactive	minimal effective dose (Mus musculus [7]): 200 mg/kg
Cc1nn(CCCN(C)C)c2nc3ccccc3c(Cl)c12.Cl	Toxic	–	Activity (Mus musculus [12]): inactive
CCc1n[nH]c2nc3ccccc3c(NCCCN(C)C)c12.Cl	Toxic	inactive	–
Cc1nn(C)c2nc3ccccc3c(SCCCN(C)C)c12.Cl	Toxic	–	Activity (Mus musculus [13]): inactive; Activity (Mus musculus [6]): inactive
Cc1nn(C)c2nc3ccccc3c(NCCc3ccncc3)c12.Cl	Toxic	–	Activity (Mus musculus [12]): inactive; Activity (Mus musculus [14]): inactive
Cc1ccc2c(NCCCN(C)C)c3c(C)nn(C)c3nc2c1.Cl	–	–	minimal effective dose (Mus musculus [4]): 50 mg/kg; Activity (Mus musculus [5]): inactive; minimal effective dose (Mus musculus [7]): 50 mg/kg; Activity (Mus musculus [15]): Toxic
Cc1nn(C(C)C)c2nc3ccccc3c(NCCCN(C)C)c12.Cl	Toxic	–	Activity (Mus musculus [6]): inactive
Cc1nn(CCCN(C)C)c2nc3ccccc3c(NCCCN(C)C)c12.Cl	Toxic	inactive	Activity (Mus musculus [5]): inactive
Cc1nn(CCNCCCN(C)C)c2nc3ccccc3c(NCCCN(C)C)c12.Cl	Toxic	–	Activity (Mus musculus [14]): inactive
Cc1nn(C)c2nc3ccccc3c(NC3CC3)c12.Cl	Toxic	–	Activity (Mus musculus [3]): inactive
Cc1nn(C)c2nc3ccccc3c(NCCCN3CCCC3=O)c12.Cl	Toxic	inactive	–
Cc1nn(C)c2nc3ccccc3c(NCCN3CCCC3)c12.Cl	Toxic	inactive	–
Cc1nn(C)c2nc3ccccc3c(NCCC3CCCN3C)c12.Cl (centres undefined)	Toxic	inactive	–
COc1cc2nc3c(c(C)nn3C)c(NCCCN(C)C)c2c(OC)c1OC.Cl	–	–	Activity (Mus musculus [8]): Toxic; Activity (Mus musculus [13]): inactive
